Data set [1] relates to MC3T3-E1. Put plainly: Increase in OPG mRNA expression in mouse MC3T3-E1 cells up to 4 uM after 48 hrs in presence of ascorbic acid and beta-glycerophosphate by real-time PCR analysis. It is filed as functional, cell-based. A digest of the protocol: (§1)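 MC3T3-E1 cells stimulated with 400 μM ascorbic acid and 5 mM β-glycerophosphate, with or without compound, 48 h. TRIzol RNA, real-time RT-PCR: 40 cycles of 95 °C 20 s, 56 °C 20 s, 72 °C 30 s. Ct of each transcript […] β-actin Ct, expressed relative to control samples.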

Data set [2] concerns MC3T3-E1. Put plainly: Upregulation of OPG protein expression in mouse MC3T3-E1 cells up to 4 uM after 48 hrs in presence of ascorbic acid and beta-glycerophosphate by Western blot analysis. It is filed as functional, cell-based. In general terms: Immunoblotting shows a protein as a band on a membrane.
Data set [3] relates to MC3T3-E1. Put plainly: Downregulation of RANKL protein expression in mouse MC3T3-E1 cells up to 4 uM after 48 hrs in presence of ascorbic acid and beta-glycerophosphate by Western blot analysis. It is filed as functional, cell-based. A digest of the protocol: (§2)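 MC3T3-E1 cells given 400 μM ascorbic acid plus 5 mM β-glycerophosphate, exposed to test compound or not for 48 h. Lysed in boiling SDS sample buffer, protein measured by BCA. 40−50 μg of lysate run on 8% or 10% SDS-PAGE and transferred to PVDF. Blocked in 5% milk, probed with primary antibodies for 3 h at room temperature or overnight at 4 °C, detected by ECL.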

The species named for data set [4] is Mus musculus. As to the kind of experiment: Activation of Wnt signaling pathway in mouse MC3T3-E1 cells assessed as increase in Smad protein expression up to 4 uM after 48 hrs in presence of ascorbic acid and beta-glycerophosphate by Western blot analysis. In kind it is cell-based. A digest of the protocol:
as §2

Data set [5] in a line: Cytotoxicity against mouse osteoclasts assessed as effect on cell survival up to 4 uM after 72 hrs by MTT assay. It is filed as cell-based, Osteoclast. As to conditions: read-out: Survival. A general note: Tetrazolium dyes change colour on reduction, which living cells bring about.
The test system of data set [6] is Mus musculus. As to the kind of experiment: Anti-osteoporotic activity in po dosed OVX-induced bone loss ICR mouse model assessed as decrease in trabecular bone destruction in femur administered for 12 weeks by microcomputed tomography. In kind it is functional, organism-based.
Data set [7] deals with Mus musculus. As to the kind of experiment: Anti-osteoporotic activity in ovariectomized ICR mouse assessed as increase in trabecular number in femur at 2 to 10 mg/kg, po after 12 weeks by microcomputed tomography. In kind it is functional, organism-based.
In data set [8] the test system is Mus musculus. As to the kind of experiment: Anti-osteoporotic activity in ovariectomized ICR mouse assessed as increase in trabecular thickness in femur at 2 to 10 mg/kg, po after 12 weeks by microcomputed tomography. It is filed as functional, organism-based.
Data set [9] relates to Mus musculus. As to the kind of experiment: Anti-osteoporotic activity in ovariectomized ICR mouse assessed as suppression of changes in trabecular separation in femur at 2 to 10 mg/kg, po after 12 weeks by microcomputed tomography. It is filed as functional, organism-based.
Data set [10] concerns Mus musculus. As to the kind of experiment: Effect on alkaline phosphatase activity in serum of OVX-induced bone loss ICR mouse model at 5 mg/kg, po for 12 weeks using p-NPP as substrate (reference value: 84.9 +/- 4.2 U/L). In kind it is functional.
The subject of data set [11] is Mus musculus. As to the kind of experiment: Effect on TRAP activity in serum of OVX-induced bone loss ICR mouse model at 10 mg/kg, po for 12 weeks (reference value: 19.8 +/- 1.0 U/L). It is filed as functional.
Data set [12] deals with Mus musculus. Put plainly: Effect on osteocalcin level in serum of OVX-induced bone loss ICR mouse model at 2 mg/kg, po for 12 weeks by ELISA (reference value: 176.9 +/- 4.7 ng/ml). It is filed as functional. In general terms: In an ELISA, binding on a coated surface is turned into a signal by an enzyme label.
The test system of data set [13] is Mus musculus. As to the kind of experiment: Effect on osteocalcin level in serum of OVX-induced bone loss ICR mouse model at 10 mg/kg, po for 12 weeks by ELISA (reference value: 176.9 +/- 4.7 ng/ml). In kind it is functional.
The subject of data set [14] is MC3T3-E1. As to the kind of experiment: Increase in OPN mRNA expression in 2 days differentiated mouse MC3T3-E1 cells up to 4 uM after 48 hrs in presence of ascorbic acid and beta-glycerophosphate by real-time PCR analysis. It is filed as functional, cell-based.
The test system of data set [15] is MC3T3-E1. Put plainly: Increase in OPG to RANKL mRNA expression ratio in mouse MC3T3-E1 cells up to 4 uM after 48 hrs in presence of ascorbic acid and beta-glycerophosphate by real-time PCR analysis. It is filed as functional, cell-based. A digest of the protocol: as §1

The source made the active and inactive calls. The rule behind the calls is not given here.

Take `C[C@]1(OC(=O)/C=C/c2ccccc2)C[C@@H](O)[C@]2(O)C=CO[C@@H](O[C@@H]3O[C@H](CO)[C@@H](O)[C@H](O)[C@H]3O)[C@@H]21` [HARPAGOSIDE]: the outcome in the data set on MC3T3-E1 [1], with MC3T3-E1 [2], in the data set on MC3T3-E1 [3], in the data set listed under Mus musculus [4], in the data set on Mus musculus [7] and with Mus musculus [8] was Active. For the same compound, the result in the data set with Mus musculus [9] and in the data set on MC3T3-E1 [15] was Active. Also, the viability at 72 h in data set [5] was more than 85%. For the same compound, the Activity result was “Dose-dependent effect” in the data set on Mus musculus [6]; 82.6 U/L in the data set with Mus musculus [10]; 7.7 U/L in the data set with Mus musculus [11]; 170 ng/mL in the data set on Mus musculus [12]; 156.9 ng/mL in the data set with Mus musculus [13]; “Dose-dependent effect” in the data set on MC3T3-E1 [14].

The record behind these values is ChEMBL document CHEMBL4052590, “Anti-Osteoporotic Activity of Harpagoside by Upregulation of the BMP2 and Wnt Signaling Pathways in Osteoblasts and Suppression of Differentiation in Osteoclasts” (J Nat Prod, 2017).
